The text below walks through data of ChEMBL document CHEMBL5653631, “A Potent and Selective ULK1 Inhibitor Suppresses Autophagy and Sensitizes Cancer Cells to Nutrient Stress” (iScience, 2018).

Assay [1] deals with Activated CDC42 kinase 1 (Homo sapiens) (UniProt Q07912). Description: Inhibition of human recombinant ACK at 40 nM in presence of ATP by radiometric assay relative to control. An outline of the steps:
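Panel of 327 recombinant human kinases in radiometric activity assays, each screened in duplicate at a single inhibitor concentration; percent activity remaining relative to vehicle control, percent inhibition taken as 100 minus activity remaining.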

Assay [2] addresses Dual specificity tyrosine-phosphorylation-regulated kinase 1A (Homo sapiens) (UniProt Q13627). The assay can be described thus: Inhibition of human recombinant DYRK1A at 40 nM related to control ULK1.
For assay [3], the target named is Cyclin-dependent kinase-like 3 (Homo sapiens) (UniProt Q8IVW4). Description: Inhibition of human recombinant CDKL3 at 40 nM related to control ULK1.
Cyclin-dependent kinase-like 3 (Homo sapiens), sequence (Q8IVW4 whole entry, looked up): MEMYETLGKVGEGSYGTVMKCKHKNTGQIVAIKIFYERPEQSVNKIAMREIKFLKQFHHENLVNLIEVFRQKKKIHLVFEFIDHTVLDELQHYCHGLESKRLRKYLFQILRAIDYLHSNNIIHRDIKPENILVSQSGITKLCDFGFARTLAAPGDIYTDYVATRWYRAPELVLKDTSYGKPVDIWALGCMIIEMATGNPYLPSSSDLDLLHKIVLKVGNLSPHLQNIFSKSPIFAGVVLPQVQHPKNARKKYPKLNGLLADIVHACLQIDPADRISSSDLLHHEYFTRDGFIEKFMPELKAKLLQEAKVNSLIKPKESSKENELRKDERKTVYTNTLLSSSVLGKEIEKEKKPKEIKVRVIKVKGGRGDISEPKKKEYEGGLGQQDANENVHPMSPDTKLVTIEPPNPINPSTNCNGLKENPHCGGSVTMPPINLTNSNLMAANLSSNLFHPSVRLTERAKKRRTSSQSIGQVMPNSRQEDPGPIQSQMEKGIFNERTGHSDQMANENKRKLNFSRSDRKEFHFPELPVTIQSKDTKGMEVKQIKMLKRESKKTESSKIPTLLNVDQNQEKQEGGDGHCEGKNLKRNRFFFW
The target in assay [4] is Protein kinase C alpha type (Homo sapiens) (UniProt P17252). The assay can be described thus: Inhibition of human recombinant PKCa at 40 nM in presence of ATP by radiometric assay relative to control.
Assay [5] addresses Wee1-like protein kinase (Homo sapiens) (UniProt P30291). The assay can be described thus: Inhibition of human recombinant Wee1 at 500 nM in presence of ATP by radiometric assay relative to control.
The target in assay [6] is T1, Inhibitor of nuclear factor kappa-B kinase subunit epsilon (Homo sapiens) (UniProt Q14164).
T1 sequence (whole entry): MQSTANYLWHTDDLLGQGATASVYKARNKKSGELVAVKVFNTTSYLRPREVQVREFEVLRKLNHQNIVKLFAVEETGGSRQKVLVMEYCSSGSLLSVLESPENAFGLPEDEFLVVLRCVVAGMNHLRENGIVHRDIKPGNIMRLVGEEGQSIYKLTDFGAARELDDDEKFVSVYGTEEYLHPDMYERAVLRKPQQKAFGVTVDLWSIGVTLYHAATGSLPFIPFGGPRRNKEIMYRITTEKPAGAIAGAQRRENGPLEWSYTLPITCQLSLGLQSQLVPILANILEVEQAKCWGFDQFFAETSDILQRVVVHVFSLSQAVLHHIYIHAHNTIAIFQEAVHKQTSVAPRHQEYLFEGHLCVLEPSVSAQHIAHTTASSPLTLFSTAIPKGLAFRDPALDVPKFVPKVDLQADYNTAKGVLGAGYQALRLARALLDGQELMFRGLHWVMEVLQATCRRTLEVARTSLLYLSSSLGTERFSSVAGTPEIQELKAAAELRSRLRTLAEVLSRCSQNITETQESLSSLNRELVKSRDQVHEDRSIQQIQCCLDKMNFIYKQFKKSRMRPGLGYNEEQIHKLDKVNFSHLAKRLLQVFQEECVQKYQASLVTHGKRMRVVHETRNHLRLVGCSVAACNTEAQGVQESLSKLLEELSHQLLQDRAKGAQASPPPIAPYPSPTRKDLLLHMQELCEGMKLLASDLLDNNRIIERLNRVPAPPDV
The assay can be described thus: Inhibition of human recombinant IKKe at 500 nM in presence of ATP by radiometric assay relative to control.

Assay [7] addresses Proto-oncogene tyrosine-protein kinase Src (Homo sapiens) (UniProt P12931). Description: Inhibition of human recombinant SRC at 500 nM related to control ULK1.
The target of assay [8] is T2, Serine/threonine-protein kinase TBK1 (Homo sapiens) (UniProt Q9UHD2).
T2 sequence (whole entry): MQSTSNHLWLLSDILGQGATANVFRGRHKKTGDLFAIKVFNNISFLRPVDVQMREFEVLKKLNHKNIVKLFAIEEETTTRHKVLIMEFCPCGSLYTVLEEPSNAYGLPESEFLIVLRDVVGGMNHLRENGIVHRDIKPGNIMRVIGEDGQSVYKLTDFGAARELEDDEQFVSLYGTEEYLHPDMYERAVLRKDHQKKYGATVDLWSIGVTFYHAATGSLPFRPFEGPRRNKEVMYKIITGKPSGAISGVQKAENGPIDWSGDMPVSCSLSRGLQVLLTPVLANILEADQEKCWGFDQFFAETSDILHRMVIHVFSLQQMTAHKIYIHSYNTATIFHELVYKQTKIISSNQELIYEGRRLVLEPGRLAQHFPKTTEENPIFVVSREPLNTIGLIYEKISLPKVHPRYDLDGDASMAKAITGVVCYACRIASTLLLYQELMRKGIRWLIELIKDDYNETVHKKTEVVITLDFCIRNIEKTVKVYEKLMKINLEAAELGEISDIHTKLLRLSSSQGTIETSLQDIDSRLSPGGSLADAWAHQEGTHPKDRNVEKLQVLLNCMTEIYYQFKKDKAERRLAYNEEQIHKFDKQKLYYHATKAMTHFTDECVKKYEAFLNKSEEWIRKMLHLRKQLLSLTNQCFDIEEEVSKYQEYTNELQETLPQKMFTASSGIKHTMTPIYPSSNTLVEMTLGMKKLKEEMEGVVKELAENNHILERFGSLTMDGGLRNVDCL
Description: Inhibition of human recombinant TBK1 at 15 nM related to control ULK1.

For assay [9], the target named is Serine/threonine-protein kinase MARK2 (Homo sapiens) (UniProt Q7KZI7). Description: Inhibition of human recombinant MARK2 at 15 nM related to control ULK1.
Serine/threonine-protein kinase MARK2 (Homo sapiens), sequence (Q7KZI7 whole entry): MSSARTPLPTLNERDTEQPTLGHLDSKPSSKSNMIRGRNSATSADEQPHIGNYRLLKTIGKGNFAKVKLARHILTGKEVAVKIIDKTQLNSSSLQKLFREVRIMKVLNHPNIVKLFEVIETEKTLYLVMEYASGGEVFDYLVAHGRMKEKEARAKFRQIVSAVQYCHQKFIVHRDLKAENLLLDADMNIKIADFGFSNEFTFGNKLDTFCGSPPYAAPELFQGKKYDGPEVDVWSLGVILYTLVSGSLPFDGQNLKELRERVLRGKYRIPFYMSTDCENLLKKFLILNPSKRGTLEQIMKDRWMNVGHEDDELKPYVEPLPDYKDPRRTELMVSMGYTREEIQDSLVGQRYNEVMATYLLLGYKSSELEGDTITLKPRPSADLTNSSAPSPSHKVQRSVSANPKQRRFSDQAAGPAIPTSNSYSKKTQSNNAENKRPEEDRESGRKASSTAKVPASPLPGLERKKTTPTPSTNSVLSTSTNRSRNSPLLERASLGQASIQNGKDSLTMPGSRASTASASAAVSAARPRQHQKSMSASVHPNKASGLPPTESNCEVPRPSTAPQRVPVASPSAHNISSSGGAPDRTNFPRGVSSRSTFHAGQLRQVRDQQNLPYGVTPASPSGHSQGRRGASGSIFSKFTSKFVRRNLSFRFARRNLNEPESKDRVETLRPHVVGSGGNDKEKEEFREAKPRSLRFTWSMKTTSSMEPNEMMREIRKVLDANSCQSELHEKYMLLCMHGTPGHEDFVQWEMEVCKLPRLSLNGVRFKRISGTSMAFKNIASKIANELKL
Assay [10] addresses T3, MAPK/MAK/MRK overlapping kinase (Homo sapiens) (UniProt Q9UQ07).
T3 sequence (whole entry): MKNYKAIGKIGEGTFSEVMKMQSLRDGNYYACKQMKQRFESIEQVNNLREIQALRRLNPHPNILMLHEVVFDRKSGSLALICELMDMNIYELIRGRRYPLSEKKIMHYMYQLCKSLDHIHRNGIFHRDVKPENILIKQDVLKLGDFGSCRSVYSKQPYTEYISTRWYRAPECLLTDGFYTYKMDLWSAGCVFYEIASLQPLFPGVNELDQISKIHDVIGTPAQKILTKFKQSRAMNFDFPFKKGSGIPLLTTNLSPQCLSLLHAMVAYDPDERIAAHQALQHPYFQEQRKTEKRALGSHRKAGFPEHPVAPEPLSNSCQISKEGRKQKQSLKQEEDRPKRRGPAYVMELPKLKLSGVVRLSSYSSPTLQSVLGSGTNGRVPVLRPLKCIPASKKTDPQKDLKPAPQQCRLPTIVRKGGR
Description: Inhibition of human recombinant MOK at 15 nM related to control ULK1.

Assay [11] deals with T4, Testis-specific serine/threonine-protein kinase 1 (Homo sapiens) (UniProt Q9BXA7).
T4 sequence (whole entry): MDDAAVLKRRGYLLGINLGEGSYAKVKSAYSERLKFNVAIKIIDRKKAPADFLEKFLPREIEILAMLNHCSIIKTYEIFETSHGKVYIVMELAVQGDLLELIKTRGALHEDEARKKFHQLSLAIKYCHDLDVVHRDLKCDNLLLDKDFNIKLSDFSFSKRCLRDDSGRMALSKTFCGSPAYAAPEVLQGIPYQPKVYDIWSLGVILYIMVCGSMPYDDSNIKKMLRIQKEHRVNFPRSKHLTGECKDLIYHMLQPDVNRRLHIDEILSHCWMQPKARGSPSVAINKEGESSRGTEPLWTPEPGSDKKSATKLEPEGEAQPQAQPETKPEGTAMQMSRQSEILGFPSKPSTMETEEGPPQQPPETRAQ
Description: Inhibition of human recombinant TSSK1 at 15 nM in presence of ATP by radiometric assay relative to control.

Proto-oncogene tyrosine-protein kinase Src (Homo sapiens), sequence (P12931 2-536 limits assumed): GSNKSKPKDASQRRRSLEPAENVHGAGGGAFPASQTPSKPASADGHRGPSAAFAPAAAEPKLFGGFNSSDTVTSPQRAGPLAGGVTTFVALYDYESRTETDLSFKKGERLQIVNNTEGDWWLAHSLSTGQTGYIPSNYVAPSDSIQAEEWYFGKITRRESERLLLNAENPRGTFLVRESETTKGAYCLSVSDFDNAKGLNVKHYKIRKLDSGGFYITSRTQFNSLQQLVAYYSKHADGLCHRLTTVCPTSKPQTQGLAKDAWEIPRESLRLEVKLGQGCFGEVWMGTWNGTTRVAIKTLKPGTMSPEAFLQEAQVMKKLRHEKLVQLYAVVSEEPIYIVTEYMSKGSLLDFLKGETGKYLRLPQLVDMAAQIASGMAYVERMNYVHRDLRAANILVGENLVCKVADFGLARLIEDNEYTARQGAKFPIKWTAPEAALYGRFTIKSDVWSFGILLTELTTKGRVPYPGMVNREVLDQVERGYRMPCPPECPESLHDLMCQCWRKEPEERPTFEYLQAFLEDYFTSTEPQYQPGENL
Activated CDC42 kinase 1 (Homo sapiens), sequence (Q07912 whole entry, looked up): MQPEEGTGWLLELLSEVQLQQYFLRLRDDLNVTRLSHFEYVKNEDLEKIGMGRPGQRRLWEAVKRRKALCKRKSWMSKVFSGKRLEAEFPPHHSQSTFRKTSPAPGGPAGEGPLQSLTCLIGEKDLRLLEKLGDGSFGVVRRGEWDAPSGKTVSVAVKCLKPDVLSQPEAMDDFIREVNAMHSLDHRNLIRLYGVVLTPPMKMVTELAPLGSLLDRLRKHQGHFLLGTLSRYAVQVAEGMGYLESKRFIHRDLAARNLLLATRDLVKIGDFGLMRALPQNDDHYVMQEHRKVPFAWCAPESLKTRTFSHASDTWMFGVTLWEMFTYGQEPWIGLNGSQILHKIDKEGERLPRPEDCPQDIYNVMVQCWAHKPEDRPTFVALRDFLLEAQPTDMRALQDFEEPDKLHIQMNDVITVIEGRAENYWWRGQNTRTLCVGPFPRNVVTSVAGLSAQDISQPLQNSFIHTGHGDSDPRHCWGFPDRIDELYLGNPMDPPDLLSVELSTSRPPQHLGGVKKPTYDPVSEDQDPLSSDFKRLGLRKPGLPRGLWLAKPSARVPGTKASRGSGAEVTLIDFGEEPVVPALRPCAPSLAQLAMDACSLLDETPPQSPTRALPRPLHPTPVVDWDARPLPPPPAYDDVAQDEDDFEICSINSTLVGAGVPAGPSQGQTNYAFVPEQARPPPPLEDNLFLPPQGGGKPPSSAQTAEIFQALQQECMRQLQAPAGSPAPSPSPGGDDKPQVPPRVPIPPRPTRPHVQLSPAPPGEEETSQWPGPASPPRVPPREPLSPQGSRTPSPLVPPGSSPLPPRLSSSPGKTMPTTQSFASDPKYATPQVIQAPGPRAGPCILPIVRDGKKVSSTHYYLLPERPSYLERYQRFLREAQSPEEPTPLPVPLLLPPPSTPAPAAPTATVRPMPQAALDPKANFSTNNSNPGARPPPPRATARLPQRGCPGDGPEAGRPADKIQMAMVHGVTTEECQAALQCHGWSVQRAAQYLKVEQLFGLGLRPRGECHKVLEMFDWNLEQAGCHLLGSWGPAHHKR
Wee1-like protein kinase (Homo sapiens), sequence (P30291 whole entry, looked up): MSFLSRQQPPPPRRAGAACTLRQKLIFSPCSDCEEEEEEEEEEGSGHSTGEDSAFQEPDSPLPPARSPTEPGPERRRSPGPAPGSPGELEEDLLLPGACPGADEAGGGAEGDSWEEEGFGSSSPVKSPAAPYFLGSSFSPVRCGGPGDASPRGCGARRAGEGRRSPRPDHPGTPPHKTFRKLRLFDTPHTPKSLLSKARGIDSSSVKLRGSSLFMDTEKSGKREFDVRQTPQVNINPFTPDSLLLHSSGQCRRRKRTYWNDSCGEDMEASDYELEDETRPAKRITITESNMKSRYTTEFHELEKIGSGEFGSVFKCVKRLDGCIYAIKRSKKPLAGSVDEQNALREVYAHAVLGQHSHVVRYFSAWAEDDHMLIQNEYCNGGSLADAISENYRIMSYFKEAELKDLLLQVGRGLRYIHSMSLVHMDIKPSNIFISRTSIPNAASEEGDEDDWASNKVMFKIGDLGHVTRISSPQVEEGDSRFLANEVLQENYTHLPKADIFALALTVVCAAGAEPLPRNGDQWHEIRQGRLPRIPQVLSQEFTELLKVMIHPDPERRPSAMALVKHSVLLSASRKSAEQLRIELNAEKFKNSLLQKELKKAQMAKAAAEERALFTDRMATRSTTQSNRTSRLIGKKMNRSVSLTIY

Turning to `O=C(N[C@@H](C1CC1)C(F)(F)F)c1cc(-c2cnn3cc(-c4ccc(F)cc4)cnc23)cs1`, the inhibition is 17% in [1] and 0% in assay [4]. Moreover, the figures for the fold change (FC) in assay [2] and in [3] were 0.59 and 0.53, respectively.

In the case of `CNC(=O)c1ccccc1Oc1nc(Nc2cc(OC)c(OC)c(OC)c2)ncc1Br`, the inhibition turned out to be 16% in assay [5] and 0% in assay [6]. For the same molecule, the fold change (FC) in assay [7] is 0.26.

Turning to `CC(C)[C@H](NC(=O)c1cc(-c2cnn3cc(-c4ccc(OCCN5CCCCC5)cc4)cnc23)cs1)C(F)(F)F`, the fold change (FC) in assay [8] came out at 0.9; in [9], 0.53; in assay [10], 0.06. For the same molecule, the inhibition in assay [11] amounted to 23%.

A word on the inhibition: it is the change of the read-out against control, counted positive when it falls.
